# Reference: ChEMBL document CHEMBL4373711, “Development of 3,5-Dinitrophenyl-Containing 1,2,4-Triazoles and Their Trifluoromethyl Analogues as Highly Efficient Antitubercular Agents Inhibiting Decaprenylphosphoryl-β-d-ribofuranose 2'-Oxidase” (J Med Chem, 2019)
# Activity calls are given as the source filed them. No cut-off for these calls is given here.
# Legend:
# Mycobacterium kansasii [1] = test: Antimycobacterial activity against Mycobacterium kansasii 6509/96 after 7 days; format: functional; conditions: 6509/96, 168 h
# In short: (§1)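 Microdilution in Šula's semisynthetic medium; compounds in DMSO at 32–0.03 µM. Inoculum from 1.0 McFarland suspension diluted 10-4. […] Isoniazid and rifampicin as reference drugs.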
# Mycobacterium kansasii [2] = test: Antimycobacterial activity against Mycobacterium kansasii CNCTC My 235/80 after 7 days; format: functional; conditions: CNCTC My 235/80, 168 h; in short: as §1
# Mycobacterium avium [3] = test: Antimycobacterial activity against Mycobacterium avium CNCTC My 330/88 after 21 days; format: functional; conditions: CNCTC My 330/88, 504 h
# In short: (§2)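 M. avium was tested by microdilution in Šula's semisynthetic medium, with compounds dissolved in DMSO and serially diluted from 1000 down to 1. Inoculum was a 1.0 McFarland suspension diluted 10-5. Plates were incubated at 37 °C and read at 14 and 21 days. […] Isoniazid and rifampicin served as standards.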
# [4] = system: Mycobacterium tuberculosis; test: Antimycobacterial activity against Mycobacterium tuberculosis H37Rv CNCTC My 331/88 after 21 days; format: functional; conditions: H37Rv CNCTC My 331/88, 504 h
# In short: (§3)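 M. tuberculosis strains (H37Rv and clinical MDR/XDR isolates) tested by microdilution in Šula's semisynthetic medium. Compounds were dissolved in DMSO and tested at 32 to 0.03 µM in twofold steps. Inoculum was a 1.0 McFarland suspension diluted 10-3. Plates were incubated at 37 °C and read at 14 and 21 days.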
# Mycobacterium kansasii [5] = test: Antimycobacterial activity against Mycobacterium kansasii CNCTC My 235/80 after 14 days; format: functional; conditions: CNCTC My 235/80, 336 h; in short: as §1
# Mycobacterium kansasii [6] = test: Antimycobacterial activity against Mycobacterium kansasii CNCTC My 235/80 after 21 days; format: functional; conditions: CNCTC My 235/80, 504 h; in short: as §1
# Mycobacterium kansasii [7] = test: Antimycobacterial activity against Mycobacterium kansasii 6509/96 after 21 days; format: functional; conditions: 6509/96, 504 h; in short: as §1
# Mycobacterium avium [8] = test: Antimycobacterial activity against Mycobacterium avium CNCTC My 330/88 after 14 days; format: functional; conditions: CNCTC My 330/88, 336 h; in short: as §2
# Mycobacterium kansasii [9] = test: Antimycobacterial activity against Mycobacterium kansasii 6509/96 after 14 days; format: functional; conditions: 6509/96, 336 h; in short: as §1
# [10] = system: Mycobacterium tuberculosis; test: Antimycobacterial activity against Mycobacterium tuberculosis H37Rv CNCTC My 331/88 after 14 days; format: functional; conditions: H37Rv CNCTC My 331/88, 336 h; in short: as §3
# Candida tropicalis = test: Antifungal activity against Candida tropicalis ATCC 750 CCM 8264 at highest concentration measured after 24 to 48 hrs by alamar blue dye based broth microdilution assay; format: functional, organism-based
# [11] = system: Staphylococcus epidermidis; test: Antibacterial activity against Staphylococcus epidermidis at highest concentration measured after 24 to 48 hrs by alamar blue dye based broth microdilution assay; format: functional, organism-based
# Candida albicans = test: Antifungal activity against Candida albicans ATCC 24433 CCM 8320 at highest concentration measured after 24 to 48 hrs by alamar blue dye based broth microdilution assay; format: functional, organism-based
# Serratia marcescens = test: Antibacterial activity against Serratia marcescens at highest concentration measured after 24 to 48 hrs by alamar blue dye based broth microdilution assay; format: functional, organism-based
# Candida parapsilosis = test: Antifungal activity against Candida parapsilosis ATCC 22019 CCM 8260 at highest concentration measured after 24 to 48 hrs by alamar blue dye based broth microdilution assay; format: functional, organism-based
# Staphylococcus aureus [12] = test: Antibacterial activity against methicillin-resistant Staphylococcus aureus subsp. aureus ATCC 43300 CCM 4750 at highest concentration measured after 24 to 48 hrs by alamar blue dye based broth microdilution assay; format: functional, organism-based
# Pseudomonas aeruginosa = test: Antibacterial activity against Pseudomonas aeruginosa ATCC 27853 CCM 3955 at highest concentration measured after 24 to 48 hrs by alamar blue dye based broth microdilution assay; format: functional, organism-based
# Klebsiella pneumoniae = test: Antibacterial activity against Klebsiella pneumoniae at highest concentration measured after 24 to 48 hrs by alamar blue dye based broth microdilution assay; format: functional, organism-based
# Aspergillus fumigatus = test: Antifungal activity against Aspergillus fumigatus ATCC 204305 at highest concentration measured after 24 to 48 hrs by alamar blue dye based broth microdilution assay; format: functional, organism-based
# Pichia kudriavzevii = test: Antifungal activity against Candida krusei ATCC 6258 CCM8271 at highest concentration measured after 24 to 48 hrs by alamar blue dye based broth microdilution assay; format: functional, organism-based
# Lichtheimia corymbifera = test: Antifungal activity against Lichtheimia corymbifera CCM 8077 at highest concentration measured after 24 to 48 hrs by alamar blue dye based broth microdilution assay; format: functional, organism-based
# Escherichia coli = test: Antibacterial activity against Escherichia coli ATCC 25922 CCM 3954 at highest concentration measured after 24 to 48 hrs by alamar blue dye based broth microdilution assay; format: functional, organism-based
# Aspergillus flavus = test: Antifungal activity against Aspergillus flavus CCM 8363 at highest concentration measured after 24 to 48 hrs by alamar blue dye based broth microdilution assay; format: functional, organism-based
# [13] = system: Trichophyton interdigitale; test: Antifungal activity against Trichophyton interdigitale ATCC 9533 CCM 8377 at highest concentration measured after 72 to 120 hrs by alamar blue dye based broth microdilution assay; format: functional
# Staphylococcus aureus [14] = test: Antibacterial activity against Staphylococcus aureus subsp. aureus ATCC 29213 CCM 4223 at highest concentration measured after 24 to 48 hrs by alamar blue dye based broth microdilution assay; format: functional, organism-based
# Enterococcus faecalis = test: Antibacterial activity against Enterococcus faecalis ATCC 29212 CCM 4224 at highest concentration measured after 24 to 48 hrs by alamar blue dye based broth microdilution assay; format: functional, organism-based
Structure (SMILES),MIC99 (Mycobacterium kansasii [1]) [µM],MIC99 (Mycobacterium kansasii [2]) [µM],MIC99 (Mycobacterium avium [3]) [µM],MIC99 [4] [µM],MIC99 (Mycobacterium kansasii [5]) [µM],MIC99 (Mycobacterium kansasii [6]) [µM],MIC99 (Mycobacterium kansasii [7]) [µM],MIC99 (Mycobacterium avium [8]) [µM],MIC99 (Mycobacterium kansasii [9]) [µM],MIC99 [10] [µM],further results
O=[N+]([O-])c1cc(CSc2nnc(-c3ccccc3)[nH]2)cc([N+](=O)[O-])c1,4,4,125,4,8,8,16,62,8,2,
CCCCCCCCSc1nnc(-c2cc([N+](=O)[O-])cc(C(F)(F)F)c2)n1Cc1ccccc1,,1,250,2,2,2,,250,,2,
NNC(=O)c1ccncc1 [ISONIAZID],2,> 250,> 250,,> 250,> 250,4,> 250,4,,
O=[N+]([O-])c1cc(Cn2c(SCc3ccc(Cl)c(Cl)c3)nnc2-c2ccccc2)cc([N+](=O)[O-])c1,8,4,250,16,8,16,16,250,16,8,Activity (Candida tropicalis): inactive; Activity [11]: inactive; Activity (Candida albicans): inactive; Activity (Serratia marcescens): inactive; Activity (Candida parapsilosis): inactive; Activity (Staphylococcus aureus [12]): inactive; Activity (Pseudomonas aeruginosa): inactive; Activity (Klebsiella pneumoniae): inactive; Activity (Aspergillus fumigatus): inactive; Activity (Pichia kudriavzevii): inactive; Activity (Lichtheimia corymbifera): inactive; Activity (Escherichia coli): inactive; Activity (Aspergillus flavus): inactive; Activity [13]: inactive; Activity (Staphylococcus aureus [14]): inactive; Activity (Enterococcus faecalis): inactive
Cn1c(SCc2cc([N+](=O)[O-])cc([N+](=O)[O-])c2)nnc1-c1ccccc1,4,4,250,4,8,16,16,125,8,4,
Cc1ccc(-c2nnc(SCc3cc([N+](=O)[O-])cc(C(F)(F)F)c3)n2Cc2ccccc2)cc1,> 32,> 32,250,> 32,> 32,> 32,> 32,250,> 32,> 32,
O=[N+]([O-])c1cc(-c2nnc(SCc3ccc(Br)cc3)n2Cc2ccccc2)cc(C(F)(F)F)c1,0.5,0.5,250,1,1,1,2,250,1,1,
O=[N+]([O-])c1ccc(-c2nnc(SCc3cc([N+](=O)[O-])cc([N+](=O)[O-])c3)n2Cc2ccccc2)cc1,2,2,250,4,4,4,8,250,4,4,
CCNC(=S)NNC(=O)c1cc([N+](=O)[O-])cc([N+](=O)[O-])c1,> 32,> 32,1000,> 32,> 32,> 32,> 32,1000,> 32,> 32,
